Measured values taken from ChEMBL document CHEMBL2311295 (J Med Chem, 2013).

Legend:
HCT-116 [1] = assay: Cytotoxicity against human HCT116 cells after 72 hrs by phosphatase assay; type: functional, cell-based; conditions: HCT-116, 72 h
Method in brief: (§1)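 Cells diluted to 30,000 cells/mL in DMEM with 10% FBS and seeded into 96-well plates (100 μL per well), then grown 24 h at 37 °C under 5% CO2. Test agents were made as 1 mM DMSO stocks with 10-fold serial dilutions and tested at six concentrations over 0–1,000 nM or 0–10,000 nM, in duplicate, for 72 h. Acid phosphatase read-out: substrate in 0.1 M NaOAc pH 5.5 with 0.1% Triton X-100, 15 min at 37 °C, stopped with NaOH, A405.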

HCT-116 [2] = assay: Ratio of vinblastine IC50 to compound IC50 for human HCT116 cells; type: functional
Method in brief: (§2)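 Both IC50 values come from the 72 h acid phosphatase (A405) proliferation assay: six concentrations over 0–1,000 or 0–10,000 nM, with each value the mean of 4–16 determinations.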

HCT-116/VM46 [3] = assay: Cytotoxicity against vinblastine-resistant human HCT116/VM46 cells after 72 hrs by phosphatase assay; type: functional, cell-based; conditions: HCT-116/VM46, 72 h
Method in brief: as §1, with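 “A405. IC50 is the mean of 4–16 determinations.” for “A405.”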

HCT-116 [4] = assay: Ratio of IC50 for vinblastine-resistant human HCT116/VM46 cells to IC50 for human HCT116 cells; type: functional
Method in brief: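 Ratio of IC50 in HCT116/VM46 to IC50 in HCT116. Both IC50 values come from the 72 h phosphatase (A405) growth inhibition assay: six concentrations up to 1,000 or 10,000 nM, run in duplicate, averaging 4–16 determinations each.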

Tubulin (Sus scrofa) = Tubulin (Sus scrofa) (UniProt P02554+P02550); assay: Displacement of [3H]-vinblastine from pig tubulin at 7.2 x 10^-5 M after 60 mins; type: protein assay
Tubulin (Sus scrofa), sequence (P02550 whole entry, looked up): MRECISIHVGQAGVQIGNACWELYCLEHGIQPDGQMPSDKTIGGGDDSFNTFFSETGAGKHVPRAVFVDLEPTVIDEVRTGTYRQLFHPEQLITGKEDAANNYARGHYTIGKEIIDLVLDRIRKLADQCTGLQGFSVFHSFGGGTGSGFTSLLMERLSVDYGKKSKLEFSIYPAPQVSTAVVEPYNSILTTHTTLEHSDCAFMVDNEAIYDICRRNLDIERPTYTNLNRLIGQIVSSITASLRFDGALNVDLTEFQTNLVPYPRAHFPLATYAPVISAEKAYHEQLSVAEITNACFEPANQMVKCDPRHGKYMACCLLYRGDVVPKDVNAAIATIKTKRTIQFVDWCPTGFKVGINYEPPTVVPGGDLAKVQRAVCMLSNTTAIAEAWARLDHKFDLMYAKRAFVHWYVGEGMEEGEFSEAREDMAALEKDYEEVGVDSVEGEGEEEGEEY
Tubulin (Sus scrofa), sequence (P02554 whole entry, looked up): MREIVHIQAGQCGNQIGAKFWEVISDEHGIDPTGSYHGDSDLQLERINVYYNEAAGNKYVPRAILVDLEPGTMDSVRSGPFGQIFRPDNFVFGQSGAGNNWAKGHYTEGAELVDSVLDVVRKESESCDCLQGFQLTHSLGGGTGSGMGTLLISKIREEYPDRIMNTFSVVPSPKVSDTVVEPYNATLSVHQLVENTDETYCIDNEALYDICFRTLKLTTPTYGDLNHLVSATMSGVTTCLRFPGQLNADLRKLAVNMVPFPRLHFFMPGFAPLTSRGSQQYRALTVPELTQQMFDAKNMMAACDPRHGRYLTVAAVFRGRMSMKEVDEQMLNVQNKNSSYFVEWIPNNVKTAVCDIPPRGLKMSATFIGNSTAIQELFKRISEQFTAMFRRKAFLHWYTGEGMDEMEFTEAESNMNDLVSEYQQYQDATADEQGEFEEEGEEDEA
Method in brief: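 Purified porcine tubulin (100 µL tubulin solution diluted with 850 µL general tubulin buffer) preincubated with 25 µL of 7.2 × 10⁻⁵ M ³H-vinblastine, 15 min at 37 °C. Then 25 µL of 7.2 × 10⁻⁵ M unlabeled test alkaloid added, incubation continued 60 min. Displacement of bound ³H-vinblastine measured by a previously described procedure.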

HCT-116/VM46 [5] = assay: Ratio of vinblastine IC50 to compound IC50 for vinblastine-resistant human HCT116/VM46 cells; type: functional; method in brief: as §2

| SMILES | IC50 (HCT-116 [1]) | Ratio IC50 (HCT-116 [2]) | IC50 (HCT-116/VM46 [3]) | Ratio IC50 (HCT-116 [4]) | inhibition (Tubulin (Sus scrofa)) | Ratio IC50 (HCT-116/VM46 [5]) |
| --- | --- | --- | --- | --- | --- | --- |
| CC[C@]1(NC(=O)NC(C)C)C[C@H]2CN(CCc3c([nH]c4ccccc34)[C@@](C(=O)OC)(c3cc4c(cc3OC)N(C)[C@H]3[C@@](O)(C(=O)OC)[C@H](OC(C)=O)[C@]5(CC)C=CCN6CC[C@]43[C@@H]65)C2)C1 | 5.7 nM | 10 | 530 nM | – | – | – |
| CC[C@]1(NC(=O)N(C)C)C[C@H]2CN(CCc3c([nH]c4ccccc34)[C@@](C(=O)OC)(c3cc4c(cc3OC)N(C)[C@H]3[C@@](O)(C(=O)OC)[C@H](OC(C)=O)[C@]5(CC)C=CCN6CC[C@]43[C@@H]65)C2)C1 | 2.8 nM | – | 80 nM | 10 | 45.1% | – |
| CC[C@]1(NC(=O)N2CCCCC2)C[C@H]2CN(CCc3c([nH]c4ccccc34)[C@@](C(=O)OC)(c3cc4c(cc3OC)N(C)[C@H]3[C@@](O)(C(=O)OC)[C@H](OC(C)=O)[C@]5(CC)C=CCN6CC[C@]43[C@@H]65)C2)C1 | 3.9 nM | – | 50 nM | 10 | – | – |
| CC[C@]1(NC(=O)NC2CC2)C[C@H]2CN(CCc3c([nH]c4ccccc34)[C@@](C(=O)OC)(c3cc4c(cc3OC)N(C)[C@H]3[C@@](O)(C(=O)OC)[C@H](OC(C)=O)[C@]5(CC)C=CCN6CC[C@]43[C@@H]65)C2)C1 | 0.73 nM | 10 | 85 nM | – | – | – |
| CCNC(=O)N[C@@]1(CC)C[C@H]2CN(CCc3c([nH]c4ccccc34)[C@@](C(=O)OC)(c3cc4c(cc3OC)N(C)[C@H]3[C@@](O)(C(=O)OC)[C@H](OC(C)=O)[C@]5(CC)C=CCN6CC[C@]43[C@@H]65)C2)C1 | 0.73 nM | 10 | 90 nM | – | – | – |
| CC[C@]1(NC(=O)Nc2cccc(OC)c2)C[C@H]2CN(CCc3c([nH]c4ccccc34)[C@@](C(=O)OC)(c3cc4c(cc3OC)N(C)[C@H]3[C@@](O)(C(=O)OC)[C@H](OC(C)=O)[C@]5(CC)C=CCN6CC[C@]43[C@@H]65)C2)C1 | 0.77 nM | 10 | 80 nM | – | – | – |
| CC[C@]1(NC(=S)NC2CCCCC2)C[C@H]2CN(CCc3c([nH]c4ccccc34)[C@@](C(=O)OC)(c3cc4c(cc3OC)N(C)[C@H]3[C@@](O)(C(=O)OC)[C@H](OC(C)=O)[C@]5(CC)C=CCN6CC[C@]43[C@@H]65)C2)C1 | 20 nM | – | 520 nM | 26 | – | – |
| CCCNC(=O)N[C@@]1(CC)C[C@H]2CN(CCc3c([nH]c4ccccc34)[C@@](C(=O)OC)(c3cc4c(cc3OC)N(C)[C@H]3[C@@](O)(C(=O)OC)[C@H](OC(C)=O)[C@]5(CC)C=CCN6CC[C@]43[C@@H]65)C2)C1 | 2.7 nM | 10 | 220 nM | – | – | – |
| CC[C@]1(NC(=O)NC)C[C@H]2CN(CCc3c([nH]c4ccccc34)[C@@](C(=O)OC)(c3cc4c(cc3OC)N(C)[C@H]3[C@@](O)(C(=O)OC)[C@H](OC(C)=O)[C@]5(CC)C=CCN6CC[C@]43[C@@H]65)C2)C1 | 0.82 nM | 10 | 530 nM | – | – | – |
| CCNC(=O)N[C@@]1(CC)C[C@H]2CN(CCc3c([nH]c4ccc(F)cc34)[C@@](C(=O)OC)(c3cc4c(cc3OC)N(C)[C@H]3[C@@](O)(C(=O)OC)[C@H](OC(C)=O)[C@]5(CC)C=CCN6CC[C@]43[C@@H]65)C2)C1 | 0.62 nM | 10 | 70 nM | – | – | 10 |
| CC[C@]1(NC(=O)Nc2ccc(-c3ccccc3)cc2)C[C@H]2CN(CCc3c([nH]c4ccccc34)[C@@](C(=O)OC)(c3cc4c(cc3OC)N(C)[C@H]3[C@@](O)(C(=O)OC)[C@H](OC(C)=O)[C@]5(CC)C=CCN6CC[C@]43[C@@H]65)C2)C1 | 6.9 nM | – | 470 nM | – | 48.5% | – |
| CC[C@]1(O)C[C@H]2CN(CCc3c([nH]c4ccc(F)cc34)[C@@](C(=O)OC)(c3cc4c(cc3OC)N(C)[C@H]3[C@@](O)(C(=O)OC)[C@H](OC(C)=O)[C@]5(CC)C=CCN6CC[C@]43[C@@H]65)C2)C1 | – | 8 | – | – | – | – |
| CC[C@]1(NC(=O)NCCO)C[C@H]2CN(CCc3c([nH]c4ccccc34)[C@@](C(=O)OC)(c3cc4c(cc3OC)N(C)[C@H]3[C@@](O)(C(=O)OC)[C@H](OC(C)=O)[C@]5(CC)C=CCN6CC[C@]43[C@@H]65)C2)C1 | 8.8 nM | – | > 1000 nM | – | – | – |
| CC[C@]1(NC(=O)Nc2ccccc2OC)C[C@H]2CN(CCc3c([nH]c4ccccc34)[C@@](C(=O)OC)(c3cc4c(cc3OC)N(C)[C@H]3[C@@](O)(C(=O)OC)[C@H](OC(C)=O)[C@]5(CC)C=CCN6CC[C@]43[C@@H]65)C2)C1 | 0.77 nM | 10 | 65 nM | – | – | – |
| CC[C@]1(NC(=O)Nc2ccc(F)cc2)C[C@H]2CN(CCc3c([nH]c4ccccc34)[C@@](C(=O)OC)(c3cc4c(cc3OC)N(C)[C@H]3[C@@](O)(C(=O)OC)[C@H](OC(C)=O)[C@]5(CC)C=CCN6CC[C@]43[C@@H]65)C2)C1 | 3.9 nM | – | 400 nM | – | – | – |
| CC[C@]1(NC(=O)NCc2ccco2)C[C@H]2CN(CCc3c([nH]c4ccccc34)[C@@](C(=O)OC)(c3cc4c(cc3OC)N(C)[C@H]3[C@@](O)(C(=O)OC)[C@H](OC(C)=O)[C@]5(CC)C=CCN6CC[C@]43[C@@H]65)C2)C1 | 5.1 nM | – | 530 nM | – | – | – |
